Reference: ChEMBL document CHEMBL3098105, “7,7'-Diazaindirubin--a small molecule inhibitor of casein kinase 2 in vitro and in cells” (Bioorg Med Chem, 2014)

Tests used:
[1] = target: Tyrosine-protein kinase Yes (Homo sapiens) (UniProt P07947); experiment: Inhibition of human Yes assessed as residual activity at 1 uM relative to control
[2] = test system: LOX IMVI; experiment: Antiproliferative activity against human LOXIMVI cells after 3 days by sulforhodamine B assay; assay type: functional; conditions: 72 h
Outline: (§1)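 Tested in the NCI 60 cell line panel. GI50 is the concentration giving 50% inhibition of cell growth, and values are the mean of two series of tests.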

[3] = target: Serine/threonine-protein kinase Sgk1 (Homo sapiens) (UniProt O00141); experiment: Inhibition of human SGK assessed as residual activity at 1 uM relative to control
[4] = target: PAS domain-containing serine/threonine-protein kinase (Homo sapiens) (UniProt Q96RG2); experiment: Inhibition of human PASK assessed as residual activity at 1 uM relative to control
[5] = target: Ephrin type-A receptor 4 (Homo sapiens) (UniProt P54764); experiment: Inhibition of human EphA4 assessed as residual activity at 1 uM relative to control
[6] = target: Insulin-like growth factor 1 receptor (Homo sapiens) (UniProt P08069); experiment: Inhibition of IGF1-R (unknown origin) assessed as residual activity at 1 uM relative to control
[7] = target: Mitogen-activated protein kinase 13 (Homo sapiens) (UniProt O15264); experiment: Inhibition of human SAPK4 assessed as residual activity at 1 uM relative to control
[8] = target: Tyrosine-protein kinase ABL1 (Homo sapiens) (UniProt P00519); experiment: Inhibition of ABL1 (unknown origin) assessed as residual activity at 10 uM relative to control
[9] = target: RAF proto-oncogene serine/threonine-protein kinase (Homo sapiens) (UniProt P04049); experiment: Inhibition of RAF1 (unknown origin) assessed as residual activity at 1 uM relative to control
RAF proto-oncogene serine/threonine-protein kinase (Homo sapiens), sequence (P04049 whole entry): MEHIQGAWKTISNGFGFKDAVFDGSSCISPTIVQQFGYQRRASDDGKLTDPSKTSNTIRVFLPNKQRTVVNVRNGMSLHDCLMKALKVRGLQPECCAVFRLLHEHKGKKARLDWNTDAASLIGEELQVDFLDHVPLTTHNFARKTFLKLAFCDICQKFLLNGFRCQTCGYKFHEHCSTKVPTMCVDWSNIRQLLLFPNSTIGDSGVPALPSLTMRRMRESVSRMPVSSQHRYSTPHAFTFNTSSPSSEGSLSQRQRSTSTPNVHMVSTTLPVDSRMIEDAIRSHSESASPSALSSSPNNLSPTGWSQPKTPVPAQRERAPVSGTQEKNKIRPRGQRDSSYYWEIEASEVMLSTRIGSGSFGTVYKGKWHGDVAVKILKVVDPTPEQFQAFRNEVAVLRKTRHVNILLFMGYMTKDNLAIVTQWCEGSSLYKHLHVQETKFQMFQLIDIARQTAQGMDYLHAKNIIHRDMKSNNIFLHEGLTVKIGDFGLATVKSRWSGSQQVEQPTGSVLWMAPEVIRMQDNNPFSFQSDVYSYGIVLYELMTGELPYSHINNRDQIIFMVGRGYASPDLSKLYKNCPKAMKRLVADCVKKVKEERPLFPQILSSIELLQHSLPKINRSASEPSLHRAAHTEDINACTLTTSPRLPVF

[10] = target: Mitogen-activated protein kinase 11 (Homo sapiens) (UniProt Q15759); experiment: Inhibition of human SAPK2beta assessed as residual activity at 1 uM relative to control
[11] = test system: HT-29; experiment: Antiproliferative activity against human HT-29 cells after 3 days by SRB assay; assay type: functional, cell-based; conditions: HT-29, 72 h
Outline: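 Cells grown at 37 °C, 5% CO2, with 10% heat-inactivated FBS: LXFL529L in RPMI 1640, MCF7 and HT29 in DMEM. Seeded, allowed 24 h growth, then exposed to the drug at various concentrations for 3 days in serum medium. Fixed with TCA for 1 h at 4 °C, stained with 0.4% SRB, eluted in 10 mM Tris pH 10.5, read at 570 nm as % T/C. IC50 taken from dose–response curves of at least three independent experiments.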

[12] = target: Focal adhesion kinase 1 (Homo sapiens) (UniProt Q05397); experiment: Inhibition of FAK fl (unknown origin) assessed as residual activity at 10 uM relative to control
Focal adhesion kinase 1 (Homo sapiens), sequence (Q05397 2-1052 limits assumed): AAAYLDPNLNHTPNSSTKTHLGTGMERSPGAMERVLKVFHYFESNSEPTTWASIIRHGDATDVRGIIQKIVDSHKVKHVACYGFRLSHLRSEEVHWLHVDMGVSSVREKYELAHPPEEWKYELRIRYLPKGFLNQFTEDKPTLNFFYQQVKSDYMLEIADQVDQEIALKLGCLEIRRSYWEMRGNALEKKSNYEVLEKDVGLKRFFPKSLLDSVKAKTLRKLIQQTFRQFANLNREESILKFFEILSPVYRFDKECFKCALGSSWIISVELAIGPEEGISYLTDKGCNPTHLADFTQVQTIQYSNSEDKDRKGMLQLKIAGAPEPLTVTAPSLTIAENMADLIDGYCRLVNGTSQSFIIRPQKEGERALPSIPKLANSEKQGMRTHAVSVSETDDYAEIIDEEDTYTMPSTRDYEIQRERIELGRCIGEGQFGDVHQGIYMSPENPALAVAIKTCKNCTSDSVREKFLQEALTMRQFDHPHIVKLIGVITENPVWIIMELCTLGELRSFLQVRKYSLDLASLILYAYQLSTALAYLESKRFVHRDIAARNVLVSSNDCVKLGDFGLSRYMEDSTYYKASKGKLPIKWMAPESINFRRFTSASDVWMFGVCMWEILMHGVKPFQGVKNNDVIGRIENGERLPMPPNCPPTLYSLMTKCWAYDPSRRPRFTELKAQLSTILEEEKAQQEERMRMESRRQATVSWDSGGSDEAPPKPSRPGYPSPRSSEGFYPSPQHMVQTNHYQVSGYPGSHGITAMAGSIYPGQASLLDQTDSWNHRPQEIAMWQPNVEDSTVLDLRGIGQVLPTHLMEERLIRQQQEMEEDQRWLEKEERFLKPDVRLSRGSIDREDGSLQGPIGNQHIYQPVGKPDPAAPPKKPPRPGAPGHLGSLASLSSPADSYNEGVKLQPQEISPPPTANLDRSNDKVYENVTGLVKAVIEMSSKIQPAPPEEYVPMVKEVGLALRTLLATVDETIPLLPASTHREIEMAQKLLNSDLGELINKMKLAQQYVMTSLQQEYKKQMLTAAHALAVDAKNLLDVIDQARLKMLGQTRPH

[13] = target: Casein kinase I isoform delta (Homo sapiens) (UniProt P48730); experiment: Inhibition of human CK1d assessed as residual activity at 1 uM relative to control
[14] = test system: SW-620; experiment: Antiproliferative activity against human SW620 cells after 3 days by sulforhodamine B assay; assay type: functional; conditions: SW-620, 72 h
[15] = target: Tyrosine-protein kinase receptor TYRO3 (Homo sapiens) (UniProt Q06418); experiment: Inhibition of human Rse assessed as residual activity at 1 uM relative to control
[16] = target: Tyrosine-protein kinase Mer (Homo sapiens) (UniProt Q12866); experiment: Inhibition of human Mer assessed as residual activity at 1 uM relative to control
[17] = test system: NCI-H322M; experiment: Antiproliferative activity against human NCI-H322M cells after 3 days by sulforhodamine B assay; assay type: functional; conditions: 72 h; outline: as §1
[18] = target: Receptor tyrosine-protein kinase erbB-2 (Homo sapiens) (UniProt P04626); experiment: Inhibition of ERBB2 (unknown origin) assessed as residual activity at 1 uM relative to control
[19] = target: Proto-oncogene tyrosine-protein kinase receptor Ret (Homo sapiens) (UniProt P07949); experiment: Inhibition of RET (unknown origin) assessed as residual activity at 1 uM relative to control
Proto-oncogene tyrosine-protein kinase receptor Ret (Homo sapiens), sequence (P07949 whole entry): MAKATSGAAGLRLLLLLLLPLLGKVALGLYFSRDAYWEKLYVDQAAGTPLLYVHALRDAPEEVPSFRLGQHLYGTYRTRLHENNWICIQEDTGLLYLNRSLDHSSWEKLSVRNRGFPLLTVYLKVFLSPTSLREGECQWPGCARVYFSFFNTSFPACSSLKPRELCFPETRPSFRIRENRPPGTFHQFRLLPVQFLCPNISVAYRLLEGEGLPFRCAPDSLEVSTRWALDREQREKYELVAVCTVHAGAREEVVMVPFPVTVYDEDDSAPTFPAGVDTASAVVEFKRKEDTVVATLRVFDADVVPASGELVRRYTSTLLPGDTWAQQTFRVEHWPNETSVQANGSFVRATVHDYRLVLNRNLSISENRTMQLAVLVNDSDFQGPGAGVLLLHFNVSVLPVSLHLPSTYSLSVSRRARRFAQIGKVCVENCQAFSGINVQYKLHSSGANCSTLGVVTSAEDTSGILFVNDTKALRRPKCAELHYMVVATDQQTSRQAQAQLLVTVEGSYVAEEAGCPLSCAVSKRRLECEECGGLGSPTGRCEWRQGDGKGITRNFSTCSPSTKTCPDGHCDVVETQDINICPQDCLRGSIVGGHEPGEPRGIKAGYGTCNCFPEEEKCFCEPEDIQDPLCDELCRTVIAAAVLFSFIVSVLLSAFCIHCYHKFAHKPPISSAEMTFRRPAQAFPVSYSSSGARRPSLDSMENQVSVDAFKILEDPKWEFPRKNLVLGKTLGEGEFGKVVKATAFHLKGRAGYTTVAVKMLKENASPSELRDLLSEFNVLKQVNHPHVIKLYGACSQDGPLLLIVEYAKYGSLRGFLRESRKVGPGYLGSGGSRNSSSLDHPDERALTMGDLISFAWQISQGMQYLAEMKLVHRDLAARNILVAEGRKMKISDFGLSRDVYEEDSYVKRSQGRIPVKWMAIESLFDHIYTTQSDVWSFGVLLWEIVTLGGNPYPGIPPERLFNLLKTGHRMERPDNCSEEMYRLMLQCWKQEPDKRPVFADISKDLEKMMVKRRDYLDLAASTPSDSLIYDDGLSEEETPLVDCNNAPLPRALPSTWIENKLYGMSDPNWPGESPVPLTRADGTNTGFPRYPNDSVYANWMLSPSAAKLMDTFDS

[20] = target: Mitogen-activated protein kinase 8 (Homo sapiens) (UniProt P45983); experiment: Inhibition of human JNK1alpha1 assessed as residual activity at 1 uM relative to control
Mitogen-activated protein kinase 8 (Homo sapiens), sequence (P45983 whole entry): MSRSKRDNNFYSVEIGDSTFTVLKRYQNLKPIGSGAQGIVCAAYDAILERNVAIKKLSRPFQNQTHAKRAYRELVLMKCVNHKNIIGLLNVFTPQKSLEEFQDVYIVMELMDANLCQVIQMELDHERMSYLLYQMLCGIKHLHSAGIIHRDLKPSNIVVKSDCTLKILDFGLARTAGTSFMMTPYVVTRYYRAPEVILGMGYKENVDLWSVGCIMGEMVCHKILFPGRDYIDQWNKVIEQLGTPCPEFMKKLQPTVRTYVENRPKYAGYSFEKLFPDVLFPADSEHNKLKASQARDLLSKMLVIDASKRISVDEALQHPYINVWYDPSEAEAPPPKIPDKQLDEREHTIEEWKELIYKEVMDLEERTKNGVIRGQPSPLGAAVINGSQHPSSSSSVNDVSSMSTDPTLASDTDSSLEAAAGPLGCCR

[21] = target: T1, Aurora kinase A (Homo sapiens) (UniProt O14965); experiment: Inhibition of Aurora-A (unknown origin) assessed as residual activity at 10 uM relative to control
T1 sequence (whole entry): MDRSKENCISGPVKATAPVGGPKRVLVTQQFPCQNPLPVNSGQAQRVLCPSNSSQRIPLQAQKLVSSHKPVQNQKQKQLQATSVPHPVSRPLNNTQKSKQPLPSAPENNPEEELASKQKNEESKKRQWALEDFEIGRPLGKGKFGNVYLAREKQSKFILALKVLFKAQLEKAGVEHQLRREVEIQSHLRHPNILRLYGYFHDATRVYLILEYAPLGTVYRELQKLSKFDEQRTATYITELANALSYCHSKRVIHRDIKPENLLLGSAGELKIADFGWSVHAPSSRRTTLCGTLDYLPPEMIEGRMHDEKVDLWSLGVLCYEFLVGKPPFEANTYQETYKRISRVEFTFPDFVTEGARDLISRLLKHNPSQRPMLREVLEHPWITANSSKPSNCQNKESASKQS

[22] = target: Focal adhesion kinase 1 (Homo sapiens) (UniProt Q05397); experiment: Inhibition of FAK fl (unknown origin) assessed as residual activity at 1 uM relative to control
[23] = target: SRSF protein kinase 3 (Homo sapiens) (UniProt Q9UPE1); experiment: Inhibition of human MSSK1 assessed as residual activity at 1 uM relative to control
SRSF protein kinase 3 (Homo sapiens), sequence (Q9UPE1 whole entry): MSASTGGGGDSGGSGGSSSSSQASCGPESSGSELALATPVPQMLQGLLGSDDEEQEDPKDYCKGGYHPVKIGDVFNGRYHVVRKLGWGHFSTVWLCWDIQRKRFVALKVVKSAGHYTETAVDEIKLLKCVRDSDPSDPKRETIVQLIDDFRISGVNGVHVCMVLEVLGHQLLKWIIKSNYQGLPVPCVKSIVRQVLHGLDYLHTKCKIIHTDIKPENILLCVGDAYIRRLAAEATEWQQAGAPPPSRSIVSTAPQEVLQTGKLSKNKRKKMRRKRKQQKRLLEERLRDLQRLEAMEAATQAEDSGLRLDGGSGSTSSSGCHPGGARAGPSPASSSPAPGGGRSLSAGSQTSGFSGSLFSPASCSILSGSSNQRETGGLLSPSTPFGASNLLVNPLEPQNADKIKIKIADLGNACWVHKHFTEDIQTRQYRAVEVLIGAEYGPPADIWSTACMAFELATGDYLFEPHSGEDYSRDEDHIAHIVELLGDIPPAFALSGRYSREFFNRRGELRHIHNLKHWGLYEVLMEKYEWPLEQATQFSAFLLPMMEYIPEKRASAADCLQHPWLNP

[24] = target: Dual specificity mitogen-activated protein kinase kinase 6 (Homo sapiens) (UniProt P52564); experiment: Inhibition of human MKK6 assessed as residual activity at 1 uM relative to control
[25] = test system: HL-60; experiment: Antiproliferative activity against human HL60 cells after 3 days by sulforhodamine B assay; assay type: functional; conditions: HL-60, 72 h; outline: as §1
[26] = Antiproliferative activity against human EKVX cells after 3 days by sulforhodamine B assay; assay type: functional; conditions: 72 h; outline: as §1
[27] = target: Serine/threonine-protein kinase PAK 2 (Homo sapiens) (UniProt Q13177); experiment: Inhibition of human PAK2 assessed as residual activity at 1 uM relative to control
[28] = target: Serine/threonine-protein kinase WNK3 (Homo sapiens) (UniProt Q9BYP7); experiment: Inhibition of human WNK3 assessed as residual activity at 1 uM relative to control
[29] = target: Serine/threonine-protein kinase NLK (Homo sapiens) (UniProt Q9UBE8); experiment: Inhibition of human NLK assessed as residual activity at 1 uM relative to control
Serine/threonine-protein kinase NLK (Homo sapiens), sequence (Q9UBE8 whole entry): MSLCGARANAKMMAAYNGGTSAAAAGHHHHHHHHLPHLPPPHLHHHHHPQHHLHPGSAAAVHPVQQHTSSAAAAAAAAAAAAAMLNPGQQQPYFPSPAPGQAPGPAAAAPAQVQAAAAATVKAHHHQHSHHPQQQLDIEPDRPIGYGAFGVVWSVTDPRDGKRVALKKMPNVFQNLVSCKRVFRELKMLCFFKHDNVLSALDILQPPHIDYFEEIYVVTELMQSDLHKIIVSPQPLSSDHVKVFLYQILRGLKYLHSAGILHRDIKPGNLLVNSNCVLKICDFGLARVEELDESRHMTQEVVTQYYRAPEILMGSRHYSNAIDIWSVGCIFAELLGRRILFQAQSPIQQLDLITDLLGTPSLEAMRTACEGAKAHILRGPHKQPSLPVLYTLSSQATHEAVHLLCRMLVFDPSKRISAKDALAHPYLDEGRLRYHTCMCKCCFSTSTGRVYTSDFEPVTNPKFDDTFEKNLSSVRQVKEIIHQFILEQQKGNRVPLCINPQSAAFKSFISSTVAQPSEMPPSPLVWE

[30] = target: Serine/threonine-protein kinase Chk2 (Homo sapiens) (UniProt O96017); experiment: Inhibition of CHK2 (unknown origin) assessed as residual activity at 1 uM relative to control
[31] = target: Tyrosine-protein kinase JAK2 (Homo sapiens) (UniProt O60674); experiment: Inhibition of JAK2 (unknown origin) assessed as residual activity at 1 uM relative to control
[32] = target: High affinity nerve growth factor receptor (Homo sapiens) (UniProt P04629); experiment: Inhibition of human TrkA assessed as residual activity at 1 uM relative to control

Tyrosine-protein kinase Yes (Homo sapiens), sequence (P07947 2-543 limits assumed): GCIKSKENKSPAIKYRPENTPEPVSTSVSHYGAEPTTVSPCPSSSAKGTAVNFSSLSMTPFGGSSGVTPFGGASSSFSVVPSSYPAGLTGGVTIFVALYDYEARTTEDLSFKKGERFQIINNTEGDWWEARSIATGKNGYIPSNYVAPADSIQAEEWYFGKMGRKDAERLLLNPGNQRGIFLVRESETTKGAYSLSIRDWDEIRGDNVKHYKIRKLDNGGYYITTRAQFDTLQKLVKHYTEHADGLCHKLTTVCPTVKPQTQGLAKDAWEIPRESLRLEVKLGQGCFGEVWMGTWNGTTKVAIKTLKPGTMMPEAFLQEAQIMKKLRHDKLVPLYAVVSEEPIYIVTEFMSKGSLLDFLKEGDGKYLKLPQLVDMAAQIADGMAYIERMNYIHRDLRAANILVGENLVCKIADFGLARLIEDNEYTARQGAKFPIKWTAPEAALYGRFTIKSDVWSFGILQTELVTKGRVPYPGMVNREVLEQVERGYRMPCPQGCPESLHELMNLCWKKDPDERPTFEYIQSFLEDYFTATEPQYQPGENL

- Activity [1]: 120%
- Activity [3]: 88%
- Activity [4]: 132%
- Activity [5]: 78%
- Activity [6]: 94%
- Activity [7]: 115%
- Activity [8]: 92%
- Activity [9]: 97%
- Activity [10]: 147%
- IC50 [11]: 2000 nM
- Activity [12]: 63%
- Activity [13]: 68%
- GI50 [14]: 1410 nM
- Activity [15]: 93%
- Activity [16]: 95%
- GI50 [17]: 282 nM
- Activity [18]: 99%
- Activity [19]: 97%
- Activity [20]: 97%
- Activity [21]: 61%
- Activity [22]: 94%
- Activity [23]: 73%
- Activity [24]: 87%
- GI50 [25]: 1850 nM
- Activity [27]: 124%
- Activity [28]: 106%
- Activity [29]: 123%
- Activity [30]: 89%
- Activity [31]: 103%
- Activity [32]: 127%
Structure (SMILES): O=C1Nc2ncccc2/C1=C1/Nc2ncccc2C1=O
- GI50 [2]: 338 nM
- GI50 [26]: 1270 nM
